# Experimental data from ChEMBL document CHEMBL2169866, “Antihypertensive profile of 2-thienyl-3,4-methylenedioxybenzoylhydrazone is mediated by activation of the A2A adenosine receptor” (Eur J Med Chem, 2012).
# Key:
# Rattus norvegicus [1] = assay: Antihypertensive activity in spontaneous hypertensive rat assessed as reduction in diastolic blood pressure at 10 mg/kg/day, ip for 14 days (reference value: 175.9 +/-7.3 mmHg); conditions: route intraperitoneal
# Rattus norvegicus [2] = assay: Effect on systolic blood pressure in WKY rat at 10 mg/kg/day, ip for 14 days (reference value: 121.1 +/- 4.5 mmHg); conditions: in vivo, 336 h
# [3] = target: T1, Adenosine receptor A3 (Homo sapiens) (UniProt P0DMS8); assay: Displacement of [[125I]AB-MECA from human recombinant A3 receptor expressed in HEK293 cells at 10 uM; format: cell-based
# T1 sequence (whole entry): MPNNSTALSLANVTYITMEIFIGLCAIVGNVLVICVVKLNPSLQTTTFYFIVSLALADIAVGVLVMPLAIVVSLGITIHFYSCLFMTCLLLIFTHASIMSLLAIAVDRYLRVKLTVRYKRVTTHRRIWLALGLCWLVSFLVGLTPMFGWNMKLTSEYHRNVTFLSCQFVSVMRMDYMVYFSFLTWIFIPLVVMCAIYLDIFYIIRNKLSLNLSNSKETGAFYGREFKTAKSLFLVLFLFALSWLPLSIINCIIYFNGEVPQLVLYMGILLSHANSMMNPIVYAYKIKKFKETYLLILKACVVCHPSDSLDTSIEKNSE
# How it was run: (§1)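 Radioligand competition binding used agonist radioligands at these levels: [3H]CCPA 1 nM for A1, [3H]CGS21680 6 nM for A2A, and [125I]AB-MECA 0.15 nM for A3. Results are expressed as percent inhibition of control specific binding: 100 − (measured specific binding / control specific binding × 100).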
# Rattus norvegicus [4] = assay: Effect on diastolic blood pressure in WKY rat at 10 mg/kg/day, ip for 14 days (reference value: 72.6 +/- 4.7 mmHg); conditions: in vivo, 336 h
# Rattus norvegicus [5] = assay: Antihypertensive activity in spontaneous hypertensive rat assessed as reduction in systolic blood pressure at 20 mg/kg/day, po for 7 days (reference value: 121.2 +/- 4.5 mmHg); format: functional, Artery
# How it was run: (§2)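 Male SHR, 13 weeks old, received 20 mg/kg orally once daily for 14 days. Noninvasive tail-cuff plethysmography 4 h post-dose gave systolic pressure, diastolic pressure and heart rate. Measurements were made at baseline and on days 1, 3, 5, 7, 11 and 14. n = 6, mean ± SEM.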
# Rattus norvegicus [6] = assay: Effect on diastolic blood pressure in WKY rat at 10 mg/kg/day, ip for 7 days (reference value: 72.6 +/- 4.7 mmHg); conditions: in vivo, 168 h
# Rattus norvegicus [7] = assay: Antihypertensive activity in spontaneous hypertensive rat assessed as reduction in systolic blood pressure at 10 mg/kg/day, ip for 14 days (reference value: 226 +/-11 mmHg); conditions: route intraperitoneal
# Rattus norvegicus [8] = assay: Antihypertensive activity in spontaneous hypertensive rat assessed as reduction in diastolic blood pressure at 10 mg/kg/day, ip for 7 days (reference value: 175.9 +/-7.3 mmHg); conditions: route intraperitoneal
# Rattus norvegicus [9] = assay: Effect on heart rate in spontaneous hypertensive rat at 20 mg/kg/day, po for 7 days (reference value: 383 +/- 21 bpm); format: organism-based; parameters: route oral; conditions: in vivo, 168 h
# How it was run: as §2
# Rattus norvegicus [10] = assay: Effect on heart rate in WKY rat at 10 mg/kg/day, ip for 7 days (reference value: 383 +/- 21 bpm); conditions: in vivo, 168 h
# Rattus norvegicus [11] = assay: Antihypertensive activity in spontaneous hypertensive rat assessed as reduction in diastolic blood pressure at 20 mg/kg/day, po for 7 days (reference value: 72.6 +/- 4.7 mmHg); format: functional, Artery
# How it was run: as §2
# Aorta [12] = assay: Vasorelaxation activity in WKY rat aortic rings with intact endothelium assessed as reduction in phenylephrine-induced contraction in presence of 100 nM A2A antagonist ZM241385; format: functional; parameters: scale not given: the % may be the effect or the level left
# How it was run: (§3)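 Isolated thoracic aortic rings from WKY rats were studied by isometric tension recording. Endothelium was judged intact when acetylcholine gave >80% relaxation, and was removed mechanically where stated. Rings were precontracted with a single phenylephrine concentration (10), then exposed to cumulative test concentrations (1–300). DMSO served as control. L-NAME, ZM 241385 (100 nM) or glibenclamide (5 µM) were added 20 min before phenylephrine. IC50 was derived per experiment. n = 6, mean ± SEM.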
# Rattus norvegicus [13] = assay: Antihypertensive activity in spontaneous hypertensive rat assessed as reduction in systolic blood pressure at 10 mg/kg/day, ip for 7 days (reference value: 226 +/-11 mmHg); conditions: route intraperitoneal
# Aorta [14] = assay: Vasorelaxation activity in WKY rat aortic rings with intact endothelium assessed as reduction in phenylephrine-induced contraction in presence of 100 uM NOS inhibitor L-NAME; format: functional; parameters: scale not given: the % may be the effect or the level left
# How it was run: as §3
# Rattus norvegicus [15] = assay: Effect on heart rate in spontaneous hypertensive rat at 10 mg/kg/day, ip for 7 days (reference value: 419 +/- 11 bpm); conditions: in vivo, 168 h
# [16] = target: T2, Adenosine receptor A1 (Homo sapiens) (UniProt P30542); assay: Displacement of [3H]CCPA from human recombinant A1 receptor expressed in CHO cells at 10 uM; format: cell-based
# T2 sequence (whole entry): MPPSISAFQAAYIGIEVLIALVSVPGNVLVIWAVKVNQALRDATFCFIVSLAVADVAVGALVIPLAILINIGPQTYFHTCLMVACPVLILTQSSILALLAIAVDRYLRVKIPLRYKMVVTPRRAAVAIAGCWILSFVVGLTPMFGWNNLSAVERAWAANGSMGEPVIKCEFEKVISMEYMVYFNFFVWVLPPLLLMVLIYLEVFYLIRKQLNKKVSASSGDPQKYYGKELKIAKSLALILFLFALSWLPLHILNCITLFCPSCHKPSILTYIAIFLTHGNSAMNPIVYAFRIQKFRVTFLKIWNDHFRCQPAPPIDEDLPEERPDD
# How it was run: as §1
# Rattus norvegicus [17] = assay: Effect on heart rate in WKY rat at 10 mg/kg/day, ip for 14 days (reference value: 383 +/- 21 bpm); conditions: in vivo, 336 h
# Aorta [18] = assay: Vasorelaxation activity in WKY rat aortic rings with denuded endothelium assessed as reduction in phenylephrine-induced contraction relative to untreated control; format: functional; parameters: scale not given: the % may be the effect or the level left
# How it was run: as §3
# Rattus norvegicus [19] = assay: Antihypertensive activity in spontaneous hypertensive rat assessed as reduction in systolic blood pressure at 20 mg/kg/day, po for 14 days (reference value: 121.2 +/- 4.5 mmHg); format: functional, Artery
# How it was run: as §2
# Aorta [20] = assay: Vasorelaxation activity in WKY rat aortic rings with intact endothelium assessed as reduction in phenylephrine-induced contraction relative to untreated control; format: functional; parameters: scale not given: the % may be the effect or the level left
# How it was run: as §3
# Rattus norvegicus [21] = assay: Effect on heart rate in spontaneous hypertensive rat at 20 mg/kg/day, po for 14 days (reference value: 383 +/- 21 bpm); format: organism-based; parameters: route oral; conditions: in vivo, 336 h
# How it was run: as §2
# Aorta [22] = assay: Vasorelaxation activity in WKY rat aortic rings with intact endothelium assessed as reduction in phenylephrine-induced contraction; format: functional, tissue-based
# How it was run: as §3
# Rattus norvegicus [23] = assay: Effect on systolic blood pressure in WKY rat at 10 mg/kg/day, ip for 7 days (reference value: 121.1 +/- 4.5 mmHg); conditions: in vivo, 168 h
# Rattus norvegicus [24] = assay: Antihypertensive activity in spontaneous hypertensive rat assessed as reduction in diastolic blood pressure at 20 mg/kg/day, po for 14 days (reference value: 72.6 +/- 4.7 mmHg); format: functional, Artery
# How it was run: as §2
# [25] = target: Adenosine receptor A2a (Homo sapiens) (UniProt P29274); assay: Displacement of [3HCGS21680 from human recombinant A2A receptor expressed in HEK293 cells at 10 uM; format: cell-based
# Chain of Adenosine receptor A2a (Homo sapiens) (P29274 whole entry): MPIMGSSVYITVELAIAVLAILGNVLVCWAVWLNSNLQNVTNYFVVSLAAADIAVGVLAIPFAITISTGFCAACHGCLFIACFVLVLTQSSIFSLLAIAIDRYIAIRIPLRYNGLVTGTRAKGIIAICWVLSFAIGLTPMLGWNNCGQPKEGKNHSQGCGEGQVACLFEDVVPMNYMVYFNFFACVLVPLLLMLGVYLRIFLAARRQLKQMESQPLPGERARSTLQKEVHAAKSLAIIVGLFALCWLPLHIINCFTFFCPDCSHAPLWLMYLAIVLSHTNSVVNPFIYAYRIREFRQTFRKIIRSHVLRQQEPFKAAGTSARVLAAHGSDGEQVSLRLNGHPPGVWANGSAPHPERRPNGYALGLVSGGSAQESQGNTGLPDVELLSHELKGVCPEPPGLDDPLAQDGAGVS
# How it was run: as §1
# Aorta [26] = assay: Vasorelaxation activity in WKY rat aortic rings with denuded endothelium assessed as reduction in phenylephrine-induced contraction in presence of 5 uM KATP channel blocker glibenclamide; format: functional; parameters: scale not given: the % may be the effect or the level left
# How it was run: as §3
# Rattus norvegicus [27] = assay: Effect on heart rate in spontaneous hypertensive rat at 10 mg/kg/day, ip for 14 days (reference value: 419 +/- 11 bpm); conditions: in vivo, 336 h
smiles,measurement,setting,value
O=C(N/N=C/c1ccc2c(c1)OCO2)c1cccs1,Activity,Rattus norvegicus [1],95.5 mmHg
same,Activity,Rattus norvegicus [2],109 mmHg
same,inhibition,[3],67.5%
same,Activity,Rattus norvegicus [4],88 mmHg
same,Activity,Rattus norvegicus [5],109 mmHg
same,Activity,Rattus norvegicus [6],79.4 mmHg
same,Activity,Rattus norvegicus [7],118 mmHg
same,Activity,Rattus norvegicus [8],106.2 mmHg
same,Activity,Rattus norvegicus [9],379 bpm
same,Activity,Rattus norvegicus [10],379 bpm
same,Activity,Rattus norvegicus [11],79.4 mmHg
same,Activity,Aorta [12],8.3%
same,Activity,Rattus norvegicus [13],126.2 mmHg
same,Activity,Aorta [14],9.1%
same,Activity,Rattus norvegicus [15],376 bpm
same,inhibition,[16],29.1%
same,Activity,Rattus norvegicus [17],398 bpm
same,Activity,Aorta [18],28.4%
same,Activity,Rattus norvegicus [19],109 mmHg
same,Activity,Aorta [20],100%
same,Activity,Rattus norvegicus [21],398 bpm
same,Activity,Aorta [22],Dose-dependent effect
same,IC50,Aorta [22],6.9 µM
same,Activity,Rattus norvegicus [23],109 mmHg
same,Activity,Rattus norvegicus [24],88 mmHg
same,inhibition,[25],47.5%
same,Activity,Aorta [26],3.6%
same,Activity,Rattus norvegicus [27],344.8 bpm
